Test results: ChEMBL document CHEMBL4689842, “EUbOPEN Chemogenomics Library wave 1” (2021)

What was measured:
Format in all cases: toxicity, cell-based
U2OS = test: Multiplex assay against U2OS; settings: human
Method in brief: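 Tubulin, mitochondrial-mass and membrane-permeability phenotypes are per cents of healthy-nucleus cells. Cells were gated by CellPathfinder machine learning into Hoechst high-intensity objects or normal cells, normal cells into healthy, pyknosed or fragmented nuclei, and pyknosed cells into mitotic or apoptotic. Before that, live cells stained at seeding with Hoechst33342, BioTracker Green Microtubule Cytoskeleton Dye, MitoTracker Red and Annexin V Alexa Fluor 680 were imaged on a CQ1 microscope at 37°C and 5% CO2 after compound addition.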

Fibroblast = test: Incucyte cell viability with human fibroblast; settings: 10 µM, compound concentration 10 uM; note: filed as whole numbers so only -1 and 0 and 1 occur
HEK-293T = test: Incucyte cell viability with HEK293T; settings: human, 10 µM, compound concentration 10 uM; note: filed as whole numbers so only -1 and 0 and 1 occur
[1] = 24 h, 10 µM, compound concentration 10 uM, replicate 1
[2] = 24 h, 10 µM, compound concentration 10 uM, replicate 2
[3] = 48 h, 1 µM, compound concentration 1 uM, replicate 1
[4] = 48 h, 1 µM, compound concentration 1 uM, replicate 2
[5] = 48 h, 10 µM, compound concentration 10 uM, replicate 1
[6] = 48 h, 10 µM, compound concentration 10 uM, replicate 2
[7] = 0 h, replicate number 1, timepoint 0 hours
[8] = 6 h, replicate number 1, timepoint 6 hours
[9] = 12 h, replicate number 1, timepoint 12 hours
[10] = 18 h, replicate number 1, timepoint 18 hours
[11] = 24 h, replicate number 1, timepoint 24 hours

CC(Cc1ccc(O)c(O)c1)C(C)Cc1ccc(O)c(O)c1 (configuration not stated) [NORDIHYDROGUAIARETIC ACID]
Population Membrane Permeable-Phenotype (%) (U2OS; [1]): 10%
Population Mitochondria Different-Phenotype (%) (U2OS; [1]): 15%
Population Mitotic Cells (%) (U2OS; [1]): 38%
Population Normal (%) (U2OS; [1]): 85%
Population Pyknosed Nuclei (%) (U2OS; [1]): 12%
Population Tubulin-Different-Phenotype (%) (U2OS; [1]): 59%
Population Apoptotic (%) (U2OS; [2]): 16%
Population Fragmented Nuclei (%) (U2OS; [2]): 2%
Population Healthy Nuclei (%) (U2OS; [2]): 90%
Population Hoechst High Intensity Objects (%) (U2OS; [2]): 5%
Population Membrane Permeable-Phenotype (%) (U2OS; [2]): 1%
Population Mitochondria Different-Phenotype (%) (U2OS; [2]): 9%
Population Mitotic Cells (%) (U2OS; [2]): 83%
Population Normal (%) (U2OS; [2]): 94%
Population Pyknosed Nuclei (%) (U2OS; [2]): 7%
Population Tubulin-Different-Phenotype (%) (U2OS; [2]): 61%
Population Apoptotic (%) (U2OS; [3]): 43%
Population Fragmented Nuclei (%) (U2OS; [3]): 9%
Population Healthy Nuclei (%) (U2OS; [3]): 81%
Population Hoechst High Intensity Objects (%) (U2OS; [3]): 2%
Population Membrane Permeable-Phenotype (%) (U2OS; [3]): 2%
Population Mitochondria Different-Phenotype (%) (U2OS; [3]): 18%
Population Mitotic Cells (%) (U2OS; [3]): 56%
Population Normal (%) (U2OS; [3]): 97%
Population Pyknosed Nuclei (%) (U2OS; [3]): 8%
Population Tubulin-Different-Phenotype (%) (U2OS; [3]): 14%
Population Apoptotic (%) (U2OS; [4]): 20%
Population Fragmented Nuclei (%) (U2OS; [4]): 8%
Population Healthy Nuclei (%) (U2OS; [4]): 86%
Population Hoechst High Intensity Objects (%) (U2OS; [4]): 6%
Population Membrane Permeable-Phenotype (%) (U2OS; [4]): 4%
Population Mitochondria Different-Phenotype (%) (U2OS; [4]): 9%
Population Mitotic Cells (%) (U2OS; [4]): 80%
Population Normal (%) (U2OS; [4]): 93%
Population Pyknosed Nuclei (%) (U2OS; [4]): 5%
Population Tubulin-Different-Phenotype (%) (U2OS; [4]): 30%
Population Apoptotic (%) (U2OS; [5]): 72%
Population Fragmented Nuclei (%) (U2OS; [5]): 15%
Population Healthy Nuclei (%) (U2OS; [5]): 74%
Population Hoechst High Intensity Objects (%) (U2OS; [5]): 9%
Population Membrane Permeable-Phenotype (%) (U2OS; [5]): 6%
Population Mitochondria Different-Phenotype (%) (U2OS; [5]): 18%
Population Mitotic Cells (%) (U2OS; [5]): 27%
Population Normal (%) (U2OS; [5]): 90%
Population Pyknosed Nuclei (%) (U2OS; [5]): 9%
Population Tubulin-Different-Phenotype (%) (U2OS; [5]): 76%
Population Apoptotic (%) (U2OS; [6]): 66%
Population Fragmented Nuclei (%) (U2OS; [6]): 1%
Population Healthy Nuclei (%) (U2OS; [6]): 92%
Population Hoechst High Intensity Objects (%) (U2OS; [6]): 6%
Population Membrane Permeable-Phenotype (%) (U2OS; [6]): 4%
Population Mitochondria Different-Phenotype (%) (U2OS; [6]): 16%
Population Mitotic Cells (%) (U2OS; [6]): 33%
Population Normal (%) (U2OS; [6]): 93%
Population Pyknosed Nuclei (%) (U2OS; [6]): 6%
Population Tubulin-Different-Phenotype (%) (U2OS; [6]): 77%
Growth Rate (Fibroblast; [7]): 0
Growth Rate (Fibroblast; [8]): 0
Growth Rate (Fibroblast; [9]): 0
Growth Rate (Fibroblast; [10]): 0
Growth Rate (Fibroblast; [11]): 0
Growth Rate (HEK-293T; [7]): 1
Growth Rate (HEK-293T; 0 h, replicate number 2, timepoint 0 hours): 0
Growth Rate (HEK-293T; [8]): 0
Growth Rate (HEK-293T; [9]): 0
Growth Rate (HEK-293T; [10]): 0
Growth Rate (HEK-293T; [11]): 0
